The nature of data set [1]: Dissociation constant was evaluated. The data set is classed as physicochemical.
Data set [2] in a line: Selectivity for inhibition of thrombin over trypsin. The essentials: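 Ratio Ki(trypsin)/Ki(thrombin). Both Ki values came from chromogenic-substrate amidolytic assays, each derived by Cheng–Prusoff from IC50 or from velocity equations with and without inhibitor using the relevant Km.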
The nature of data set [3]: Concentration required to double the thrombin time in human plasma. It counts as functional.
In another data set the target is Coagulation factor X (Homo sapiens, UniProt P00742). Kind of data set: In vitro inhibition of Coagulation factor Xa. The essentials:
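Amidolytic assay with a chromogenic substrate for factor Xa. Ki was derived by the Cheng–Prusoff relation from IC50 values, or from velocity equations with and without inhibitor using the substrate Km.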

The target in another data set is T1, Serine protease 1 (Bos taurus, UniProt P00760).
T1 sequence (P00760 whole entry): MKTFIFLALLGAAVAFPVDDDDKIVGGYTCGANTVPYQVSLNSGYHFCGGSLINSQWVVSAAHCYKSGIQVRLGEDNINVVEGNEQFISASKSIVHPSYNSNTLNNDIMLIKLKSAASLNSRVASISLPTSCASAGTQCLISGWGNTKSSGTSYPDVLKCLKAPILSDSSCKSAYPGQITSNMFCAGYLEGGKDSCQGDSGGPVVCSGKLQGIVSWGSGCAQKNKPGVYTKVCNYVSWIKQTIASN
Briefly: In vitro inhibition of bovine trypsin. The essentials: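 Amidolytic assay of thrombin, trypsin and factor Xa activity with chromogenic substrates. Ki was derived by the Cheng–Prusoff relation from IC50, or from reaction velocity equations with and without inhibitor using the substrate Km. Thrombin-over-trypsin selectivity was taken as the ratio Ki(trypsin)/Ki(thrombin).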

Another data set addresses Prothrombin (Homo sapiens, UniProt P00734). Briefly: In vitro inhibition of human thrombin.
The nature of data set [4]: Concentration required to double the activated partial thromboplastin time in human plasma. It counts as functional.
Data set [5] is described as follows: Concentration required to double the prothrombin time in human plasma. The data set is classed as functional.

Structures are written as SMILES.

Coagulation factor X, sequence (P00742 41-179 limits assumed): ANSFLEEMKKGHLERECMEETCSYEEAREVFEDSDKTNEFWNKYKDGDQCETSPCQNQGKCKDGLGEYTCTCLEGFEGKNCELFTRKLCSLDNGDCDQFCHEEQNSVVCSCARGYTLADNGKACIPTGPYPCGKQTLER
Coagulation factor X, sequence (P00742 235-488 limits assumed): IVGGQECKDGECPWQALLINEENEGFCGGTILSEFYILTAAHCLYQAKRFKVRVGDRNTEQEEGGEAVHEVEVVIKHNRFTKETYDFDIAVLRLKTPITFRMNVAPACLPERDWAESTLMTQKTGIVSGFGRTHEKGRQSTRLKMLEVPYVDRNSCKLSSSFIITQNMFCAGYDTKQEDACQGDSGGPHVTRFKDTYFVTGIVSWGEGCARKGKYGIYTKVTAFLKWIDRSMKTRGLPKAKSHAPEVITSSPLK

For `Cc1ccc(NS(=O)(=O)Cc2ccc(F)cc2)c(=O)n1CC(=O)NCC1CCc2n[nH]cc2C1` (stereo not given), the pKa in data set [1] came to 4. Besides, the Selectivity in data set [2] is 1720. The molecule further displayed a TT in data set [3] of 3.9 µM. Besides, the Ki at Coagulation factor X is 314 µM; on Serine protease 1, 258 µM; on Prothrombin it was 0.149 µM. Moreover, in data set [4], the “2x APTT” value was found to be 15.8 µM. This molecule also returned a PT in data set [5] of 34 µM.

`CCCS(=O)(=O)Nc1ccc(C)n(CC(=O)NC2CCc3nc(N)sc3C2)c1=O` (stereo not given): the pKa in data set [1] amounted to 6.1. The molecule further registered a Selectivity in data set [2] of 28. For the same molecule, the Ki came to 200 µM on Coagulation factor X, 64.3 µM at Serine protease 1 and 2.3 µM at Prothrombin.

`Cc1ccc(NS(=O)(=O)Cc2ccccc2)c(=O)n1CC(=O)N[C@@H]1CCc2nc(N)sc2C1` had a pKa in data set [1] of 6.1. In addition, in data set [2], the Selectivity is 3700. Further, the values for the Ki on Coagulation factor X, on Serine protease 1 and at Prothrombin were 225 µM, 263 µM and 0.071 µM, respectively. For the same molecule, the “2x APTT” value in data set [4] turned out to be 9.52 µM.

On to `Cc1ccc(NS(=O)(=O)Cc2cccc(C(F)(F)F)c2)c(=O)n1CC(=O)NCC1CCc2n[nH]cc2C1` (stereo not given), for which the pKa in data set [1] is 4. In data set [2], the Selectivity came out at 757. This molecule also registered a TT in data set [3] of 36.6 µM. In addition, the Ki at Coagulation factor X worked out at 252 µM; on Serine protease 1 it was 425 µM; at Prothrombin, 0.562 µM. In data set [4], the “2x APTT” value stood at 447 µM. This molecule also registered a PT in data set [5] of 293 µM.

`Cc1ccc(NS(=O)(=O)Cc2ccccc2)c(=O)n1CC(=O)NC1CCc2c(sc(=N)n2N)C1` (stereo not given) yielded a pKa in data set [1] of 3.17. The molecule further came in with a Selectivity in data set [2] of 65. For the same molecule, the Ki is > 200 µM on Coagulation factor X, 2.71 µM on Serine protease 1 and 0.042 µM on Prothrombin. The “2x APTT” value in data set [4] was found to be 2.4 µM.

As for `CCCS(=O)(=O)Nc1ccc(C)n(CC(=O)NCC2CCc3nc(N)sc3C2)c1=O` (stereo not given), the pKa in data set [1] turned out to be 6.5. For the same molecule, on Prothrombin, the Ki came to 3.8 µM.

On to `Cc1ccc(NS(=O)(=O)Cc2ccc(F)cc2Cl)c(=O)n1CC(=O)NC1CCc2nc(N)sc2C1` (stereo not given), for which the pKa in data set [1] came out at 6.1. In data set [3], this molecule gave a TT of 93.8 µM. For the same molecule, the Ki is 69 µM on Coagulation factor X, 1920 µM at Serine protease 1 and 0.157 µM on Prothrombin. Also, the “2x APTT” value in data set [4] came to 94 µM.

In turn, `Cc1ccc(NS(=O)(=O)Cc2ccc(F)cc2)c(=O)n1CC(=O)NC1CCc2c(sc(=N)n2N)C1` (stereo not given) returned a pKa in data set [1] of 3.17. The molecule further displayed a Selectivity in data set [2] of 201. Further, the Ki on Coagulation factor X is 131 µM; at Serine protease 1, 8.06 µM; at Prothrombin, 0.022 µM. In data set [4], the “2x APTT” value was found to be 22.6 µM.

Take `Cc1ccc(NS(=O)(=O)Cc2ccccc2)c(=O)n1CC(=O)NCC1CCc2n[nH]cc2C1` (stereo not given): the Selectivity in data set [2] was > 2940. In data set [3], this molecule came in with a TT of 5.2 µM. Further, the Ki at Serine protease 1 is > 500 µM. Moreover, the “2x APTT” value in data set [4] was 20.5 µM. This molecule also yielded a PT in data set [5] of 30.6 µM.

In turn, `Cc1ccc(NS(=O)(=O)Cc2ccc(F)cc2)c(=O)n1CC(=O)N[C@H]1CCc2nc(N)sc2C1` had a pKa in data set [1] of 6.1. Further, the Selectivity in data set [2] was > 123. In addition, the Ki at Coagulation factor X was 176 µM; on Serine protease 1, > 700 µM.

In data set [1], `Cc1ccc(NS(=O)(=O)Cc2ccc(F)cc2Cl)c(=O)n1CC(=O)NCC1CCc2n[nH]cc2C1` (stereo not given) displayed a pKa of 4. Further, in data set [2], the Selectivity is > 1910. The molecule also returned a TT in data set [3] of 10.8 µM. The Ki is 75 µM at Coagulation factor X, > 300 µM at Serine protease 1 and 0.157 µM on Prothrombin. In addition, the “2x APTT” value in data set [4] stood at 50 µM. The PT in data set [5] is 120 µM.

On to `Cc1ccc(NS(=O)(=O)Cc2ccc(F)cc2)c(=O)n1CC(=O)NC1CCc2nc(N)sc2C1` (stereo not given), for which the pKa in data set [1] was determined as 6.1. Further, the Selectivity in data set [2] is > 8000. This molecule registered a TT in data set [3] of 5.1 µM. For the same molecule, the Ki was > 300 µM on Coagulation factor X, > 800 µM at Serine protease 1 and 0.1 µM on Prothrombin. The “2x APTT” value in data set [4] was found to be 28.7 µM. The molecule further displayed a PT in data set [5] of 57.7 µM.

As to `Cc1ccc(CS(=O)(=O)Nc2ccc(C)n(CC(=O)NCC3CCc4n[nH]cc4C3)c2=O)cc1` (stereo not given), the pKa in data set [1] is 4. Besides, in data set [2], the Selectivity was > 2900. Moreover, in data set [3], the TT amounted to 3.4 µM. For the same molecule, the Ki at Coagulation factor X was 228 µM; on Serine protease 1, > 300 µM; at Prothrombin it was 0.102 µM. For the same molecule, the “2x APTT” value in data set [4] turned out to be 18.8 µM. Besides, the PT in data set [5] was determined as 26.8 µM.

For the molecule `CCCCS(=O)(=O)Nc1ccc(C)n(CC(=O)NC2CCc3nc(N)sc3C2)c1=O` (stereo not given), the pKa in data set [1] amounted to 6.1. In data set [2], this molecule yielded a Selectivity of 38. For the same molecule, the Ki at Coagulation factor X worked out at 179 µM; at Prothrombin it was 1.34 µM.

As to `Cc1ccc(NS(=O)(=O)Cc2ccccc2)c(=O)n1CC(=O)NC1CCc2nc(N)sc2C1` (stereo not given), the Selectivity in data set [2] was 2170. This molecule yielded a TT in data set [3] of 6.6 µM. The figures for the Ki at Coagulation factor X and at Prothrombin were 92 µM and 0.12 µM, respectively. Also, the “2x APTT” value in data set [4] stood at 36.5 µM. Also, the PT in data set [5] was 41.4 µM.

As for `Cc1ccc(NS(=O)(=O)Cc2ccc(F)cc2)c(=O)n1CC(=O)N[C@@H]1CCc2nc(N)sc2C1`, the pKa in data set [1] came to 6.1. Moreover, the Selectivity in data set [2] is > 9090. Besides, the inhibitory constant (Ki) at Coagulation factor X is > 500 µM; on Serine protease 1 it was > 700 µM; at Prothrombin, 0.077 µM. Also, in data set [4], the “2x APTT” value is 20.1 µM.

Consider `Cc1ccc(CS(=O)(=O)Nc2ccc(C)n(CC(=O)NC3CCc4nc(N)sc4C3)c2=O)cc1` (stereo not given), for which the pKa in data set [1] stood at 6.1. Also, the Selectivity in data set [2] is 2460. This molecule also came in with a TT in data set [3] of 12 µM. Besides, the Ki turned out to be 80 µM at Coagulation factor X, 246 µM on Serine protease 1 and 0.1 µM at Prothrombin. Also, the “2x APTT” value in data set [4] turned out to be 31.3 µM. The PT in data set [5] was 56 µM.

Molecule `Cc1ccc(NS(=O)(=O)Cc2ccccc2)c(=O)n1CC(=O)N[C@H]1CCc2nc(N)sc2C1` yielded a pKa in data set [1] of 6.1. In data set [2], this molecule came in with a Selectivity of 253. In addition, the Ki on Coagulation factor X turned out to be 371 µM; at Prothrombin, 1.16 µM.

As to `Cc1ccc(NS(=O)(=O)Cc2cccc(C(F)(F)F)c2)c(=O)n1CC(=O)NC1CCc2nc(N)sc2C1` (stereo not given), the pKa in data set [1] turned out to be 6.1. Besides, the Selectivity in data set [2] is > 300. The same molecule showed a TT in data set [3] of 125 µM. Moreover, the Ki at Coagulation factor X is 81 µM; on Serine protease 1, > 200 µM. In addition, the “2x APTT” value in data set [4] was 428 µM. The molecule further came in with a PT in data set [5] of 435 µM.
